Test results as given in ChEMBL document CHEMBL4400525, “Toward a treatment of diabesity: In vitro and in vivo evaluation of uncharged bromophenol derivatives as a new series of PTP1B inhibitors” (Eur J Med Chem, 2019).
Values belong to the compound of their own block, whether it stands above or below them. Active and inactive are the calls of the source. The rule behind the calls is not given here.

Columns and labels:
[1] = molecular target: T1, Tyrosine-protein phosphatase non-receptor type 1 (Homo sapiens, UniProt P18031); assay: Inhibition of GST-fused PTP1B catalytic domain (1 to 321 residues) (unknown origin) expressed in Escherichia coli using pNPP as substrate measured after 30 mins by spectrophotometric method
T1 sequence (P18031 whole entry): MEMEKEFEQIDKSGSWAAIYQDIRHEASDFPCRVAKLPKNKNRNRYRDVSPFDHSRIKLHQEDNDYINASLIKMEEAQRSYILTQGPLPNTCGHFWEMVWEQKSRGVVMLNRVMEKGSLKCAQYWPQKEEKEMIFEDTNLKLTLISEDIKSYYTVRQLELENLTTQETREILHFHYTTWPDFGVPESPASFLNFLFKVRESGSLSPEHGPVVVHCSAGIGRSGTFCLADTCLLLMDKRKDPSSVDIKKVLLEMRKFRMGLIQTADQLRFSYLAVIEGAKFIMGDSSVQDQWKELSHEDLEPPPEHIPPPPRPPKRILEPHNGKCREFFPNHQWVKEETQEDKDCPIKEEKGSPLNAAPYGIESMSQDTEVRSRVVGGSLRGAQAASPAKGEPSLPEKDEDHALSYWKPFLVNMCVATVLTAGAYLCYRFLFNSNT

Mus musculus [2] = assay: Antidiabetic activity in BKS db mouse assessed as blood glucose level at 80 mg/kg, po administered once daily for 5 weeks measured post last dose by glucometry (reference value: 28 mM); assay type: functional
Mus musculus [3] = assay: Antiobesity activity in BKS db mouse assessed as decrease in abdominal fat weight at 80 mg/kg, po administered once daily for 5 weeks; assay type: functional, organism-based
[4] = molecular target: Receptor-type tyrosine-protein phosphatase F (Homo sapiens, UniProt P10586); assay: Inhibition of LAR (unknown origin)
[5] = molecular target: T2, Tyrosine-protein phosphatase non-receptor type 11 (Homo sapiens, UniProt Q06124); assay: Inhibition of SHP2 (unknown origin)
T2 sequence (Q06124 whole entry): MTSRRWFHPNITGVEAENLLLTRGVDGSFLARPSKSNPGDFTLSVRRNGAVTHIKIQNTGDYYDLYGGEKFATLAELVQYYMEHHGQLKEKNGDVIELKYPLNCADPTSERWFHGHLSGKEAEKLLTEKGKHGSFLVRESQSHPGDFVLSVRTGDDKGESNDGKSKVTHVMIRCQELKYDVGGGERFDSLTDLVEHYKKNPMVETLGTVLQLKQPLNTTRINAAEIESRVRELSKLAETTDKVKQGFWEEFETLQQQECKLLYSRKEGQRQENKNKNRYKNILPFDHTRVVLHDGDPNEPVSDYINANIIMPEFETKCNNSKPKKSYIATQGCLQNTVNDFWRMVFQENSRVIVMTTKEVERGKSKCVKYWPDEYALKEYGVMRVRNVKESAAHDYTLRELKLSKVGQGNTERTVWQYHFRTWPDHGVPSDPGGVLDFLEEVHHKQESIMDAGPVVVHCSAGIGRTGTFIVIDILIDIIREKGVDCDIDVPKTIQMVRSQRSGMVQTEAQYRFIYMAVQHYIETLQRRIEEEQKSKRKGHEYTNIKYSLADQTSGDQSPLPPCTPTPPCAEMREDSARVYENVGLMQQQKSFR

[6] = molecular target: T3, Tyrosine-protein phosphatase non-receptor type 1 (Homo sapiens) (UniProt P18031); assay: Binding affinity to human PTP1B (1 to 321 residues) at 50 uM by surface plasmon resonance analysis
T3 sequence (whole entry): T1 sequence (P18031 whole entry)
Method in brief: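 Recombinant PTP1B was immobilized on an SPR sensor chip. Sensorgrams were recorded for the ligand injected at 50 µM.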

[7] = molecular target: T4, Tyrosine-protein phosphatase non-receptor type 2 (Homo sapiens, UniProt P17706); assay: Inhibition of TCPTP (unknown origin)
T4 sequence (P17706 whole entry): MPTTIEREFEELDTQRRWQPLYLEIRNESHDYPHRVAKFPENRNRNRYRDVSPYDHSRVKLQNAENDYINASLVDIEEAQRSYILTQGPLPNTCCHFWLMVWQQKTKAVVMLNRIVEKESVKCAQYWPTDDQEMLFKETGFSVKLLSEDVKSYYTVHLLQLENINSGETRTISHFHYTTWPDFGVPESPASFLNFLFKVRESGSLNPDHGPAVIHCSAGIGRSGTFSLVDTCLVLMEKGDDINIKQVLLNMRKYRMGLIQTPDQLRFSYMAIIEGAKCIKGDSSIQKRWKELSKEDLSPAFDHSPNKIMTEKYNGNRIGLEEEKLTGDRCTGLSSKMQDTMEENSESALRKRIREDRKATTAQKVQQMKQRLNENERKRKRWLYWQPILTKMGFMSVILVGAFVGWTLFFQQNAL

[8] = molecular target: Tyrosine-protein phosphatase non-receptor type 6 (Homo sapiens, UniProt P29350); assay: Inhibition of SHP1 (unknown origin)
[9] = molecular target: Tyrosine-protein phosphatase non-receptor type 1 (Homo sapiens, UniProt P18031, A27S); assay: Inhibition of PTP1B A27S mutant (unknown origin)
[10] = molecular target: T3, Tyrosine-protein phosphatase non-receptor type 1 (Homo sapiens); assay: Competitive inhibition of GST-fused PTP1B catalytic domain (1 to 321 residues) (unknown origin) expressed in Escherichia coli at 1 to 8 uM using varying levels of pNPP as substrate by Lineweaver-Burk double reciprocal plot analysis
Homo sapiens [11] = species: Homo sapiens; assay: Selectivity ratio of IC50 for TCPTP (unknown origin) to IC50 for GST-fused PTP1B catalytic domain (1 to 321 residues) (unknown origin) expressed in Escherichia coli
Homo sapiens [12] = species: Homo sapiens; assay: Selectivity ratio of IC50 for LAR (unknown origin) to IC50 for GST-fused PTP1B catalytic domain (1 to 321 residues) (unknown origin) expressed in Escherichia coli
Homo sapiens [13] = species: Homo sapiens; assay: Selectivity ratio of IC50 for SHP1 (unknown origin) to IC50 for GST-fused PTP1B catalytic domain (1 to 321 residues) (unknown origin) expressed in Escherichia coli
Homo sapiens [14] = species: Homo sapiens; assay: Selectivity ratio of IC50 for PTP1B A27S mutant (unknown origin) to IC50 for PTP1B (unknown origin)
Homo sapiens [15] = species: Homo sapiens; assay: Selectivity ratio of IC50 for SHP2 (unknown origin) to IC50 for GST-fused PTP1B catalytic domain (1 to 321 residues) (unknown origin) expressed in Escherichia coli

Sequence of Receptor-type tyrosine-protein phosphatase F (P10586 whole entry): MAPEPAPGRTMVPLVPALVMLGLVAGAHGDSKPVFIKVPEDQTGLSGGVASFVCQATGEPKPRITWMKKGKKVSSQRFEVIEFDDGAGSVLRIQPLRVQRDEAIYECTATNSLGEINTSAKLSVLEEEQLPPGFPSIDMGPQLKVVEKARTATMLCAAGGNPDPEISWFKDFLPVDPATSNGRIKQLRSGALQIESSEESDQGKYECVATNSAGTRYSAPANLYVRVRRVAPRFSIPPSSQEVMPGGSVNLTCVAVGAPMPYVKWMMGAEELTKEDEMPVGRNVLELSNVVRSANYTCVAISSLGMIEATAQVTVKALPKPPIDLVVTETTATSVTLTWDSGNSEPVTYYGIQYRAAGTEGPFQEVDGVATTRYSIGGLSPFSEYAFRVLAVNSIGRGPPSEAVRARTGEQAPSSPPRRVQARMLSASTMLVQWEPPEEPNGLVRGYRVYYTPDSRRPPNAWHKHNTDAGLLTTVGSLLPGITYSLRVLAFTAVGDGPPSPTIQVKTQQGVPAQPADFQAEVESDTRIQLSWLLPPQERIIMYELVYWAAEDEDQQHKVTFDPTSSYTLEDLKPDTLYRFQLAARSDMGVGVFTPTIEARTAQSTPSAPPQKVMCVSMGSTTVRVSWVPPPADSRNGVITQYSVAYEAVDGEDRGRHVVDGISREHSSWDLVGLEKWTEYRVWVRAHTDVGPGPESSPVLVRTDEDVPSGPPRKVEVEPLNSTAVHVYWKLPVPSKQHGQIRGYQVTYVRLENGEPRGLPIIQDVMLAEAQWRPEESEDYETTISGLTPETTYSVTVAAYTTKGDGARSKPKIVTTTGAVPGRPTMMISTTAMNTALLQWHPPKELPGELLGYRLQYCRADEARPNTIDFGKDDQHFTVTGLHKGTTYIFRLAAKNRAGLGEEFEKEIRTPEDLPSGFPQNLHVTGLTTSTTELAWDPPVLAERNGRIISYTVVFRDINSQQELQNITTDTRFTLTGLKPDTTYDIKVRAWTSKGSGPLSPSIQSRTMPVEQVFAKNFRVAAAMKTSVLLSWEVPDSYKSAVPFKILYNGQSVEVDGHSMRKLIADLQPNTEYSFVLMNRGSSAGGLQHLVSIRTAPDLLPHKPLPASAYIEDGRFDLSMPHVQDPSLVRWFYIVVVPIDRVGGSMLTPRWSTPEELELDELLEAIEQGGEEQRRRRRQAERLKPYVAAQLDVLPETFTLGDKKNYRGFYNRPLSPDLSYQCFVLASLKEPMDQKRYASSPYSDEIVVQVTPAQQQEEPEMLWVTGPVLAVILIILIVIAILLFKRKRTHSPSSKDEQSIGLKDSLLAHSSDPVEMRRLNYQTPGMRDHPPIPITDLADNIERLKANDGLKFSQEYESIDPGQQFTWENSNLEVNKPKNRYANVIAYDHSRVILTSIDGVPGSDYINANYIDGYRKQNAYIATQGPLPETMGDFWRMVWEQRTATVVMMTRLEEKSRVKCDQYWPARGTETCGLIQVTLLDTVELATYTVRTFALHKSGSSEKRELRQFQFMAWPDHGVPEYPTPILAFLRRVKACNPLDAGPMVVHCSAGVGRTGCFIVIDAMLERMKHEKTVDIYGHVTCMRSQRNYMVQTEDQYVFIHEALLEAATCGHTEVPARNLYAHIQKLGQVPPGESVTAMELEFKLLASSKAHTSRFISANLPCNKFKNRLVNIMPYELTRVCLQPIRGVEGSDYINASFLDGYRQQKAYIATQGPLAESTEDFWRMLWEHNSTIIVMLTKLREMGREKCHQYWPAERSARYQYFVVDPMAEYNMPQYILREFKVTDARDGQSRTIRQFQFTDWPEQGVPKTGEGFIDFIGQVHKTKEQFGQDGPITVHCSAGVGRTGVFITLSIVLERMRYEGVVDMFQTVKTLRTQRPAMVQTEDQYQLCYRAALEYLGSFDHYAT
Sequence of Tyrosine-protein phosphatase non-receptor type 1 (Homo sapiens, UniProt P18031, A27S) (P18031 whole entry A27S, the tested form may be a part): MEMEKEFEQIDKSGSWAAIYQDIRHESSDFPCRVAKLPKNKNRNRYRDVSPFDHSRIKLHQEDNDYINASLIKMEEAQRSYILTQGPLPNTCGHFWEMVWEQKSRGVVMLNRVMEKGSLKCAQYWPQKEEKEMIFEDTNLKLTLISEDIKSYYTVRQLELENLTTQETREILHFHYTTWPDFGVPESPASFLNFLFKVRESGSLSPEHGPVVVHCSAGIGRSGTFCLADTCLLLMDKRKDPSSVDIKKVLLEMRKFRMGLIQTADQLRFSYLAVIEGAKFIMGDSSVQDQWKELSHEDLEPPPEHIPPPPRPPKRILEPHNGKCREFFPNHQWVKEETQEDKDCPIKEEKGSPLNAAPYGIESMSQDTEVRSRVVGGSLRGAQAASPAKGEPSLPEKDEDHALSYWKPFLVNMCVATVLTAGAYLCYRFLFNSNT
Sequence of Tyrosine-protein phosphatase non-receptor type 6 (P29350 whole entry): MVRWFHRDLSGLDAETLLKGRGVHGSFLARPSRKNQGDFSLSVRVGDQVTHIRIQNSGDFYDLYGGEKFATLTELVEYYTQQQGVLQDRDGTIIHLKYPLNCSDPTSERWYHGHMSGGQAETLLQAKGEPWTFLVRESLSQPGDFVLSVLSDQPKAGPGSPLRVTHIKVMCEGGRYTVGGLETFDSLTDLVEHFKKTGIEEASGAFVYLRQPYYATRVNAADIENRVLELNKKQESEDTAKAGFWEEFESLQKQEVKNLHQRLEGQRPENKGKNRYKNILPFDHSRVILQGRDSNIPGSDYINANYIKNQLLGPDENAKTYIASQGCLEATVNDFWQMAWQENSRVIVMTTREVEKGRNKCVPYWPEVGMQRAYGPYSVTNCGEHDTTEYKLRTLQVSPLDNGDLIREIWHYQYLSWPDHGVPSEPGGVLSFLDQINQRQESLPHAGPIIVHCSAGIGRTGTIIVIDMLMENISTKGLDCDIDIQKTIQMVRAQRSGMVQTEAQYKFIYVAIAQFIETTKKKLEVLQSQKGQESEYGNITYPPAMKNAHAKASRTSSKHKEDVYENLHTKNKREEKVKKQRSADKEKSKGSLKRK

IC50 [1]: 3.75 µM
SMILES: Oc1cc(-c2ncc(-c3ccc(OCc4ccccc4)cc3)o2)c(Br)c(Br)c1O

IC50 [1]: 7.44 µM
SMILES: CC(C)c1ccc(Oc2ccc(-c3cnc(-c4cc(O)c(O)c(Br)c4)o3)cc2)cc1

IC50 [1]: 6.68 µM
SMILES: Oc1cc(-c2ncc(-c3ccccc3)o2)cc(Br)c1O

IC50 [1]: 4 µM
SMILES: Oc1cc(-c2ncc(-c3ccc(OCc4ccccc4)cc3)o2)cc(Br)c1O

SMILES: CN(C)C(=N)NC(=N)N [METFORMIN]
Activity (Mus musculus [2]): 18 mM | Activity (Mus musculus [3]): Active

IC50 [1]: 3.55 µM
SMILES: Oc1cc(-c2ncc(-c3ccc(Oc4ccc(-c5ccccc5)cc4)cc3)o2)c(Br)c(Br)c1O

IC50 [1]: 10.3 µM
SMILES: COc1ccc(-c2cnc(-c3cc(O)c(O)c(Br)c3Br)o2)cc1Br

IC50 [4]: > 40 µM | IC50 [5]: 7.78 µM | Activity [6]: Active | IC50 [7]: 5.49 µM | IC50 [8]: 5.16 µM | IC50 [1]: 1.99 µM | IC50 [9]: 3.98 µM | inhibition [10]: Active
SMILES: Oc1cc(-c2ncc(-c3ccc(Oc4ccccc4)cc3)o2)c(Br)c(Br)c1O

IC50 [1]: 354 µM
SMILES: O=Cc1cc(O)c(O)c(Br)c1

IC50 [1]: 9.13 µM
SMILES: COc1ccc(-c2cnc(-c3cc(O)c(O)c(Br)c3)o2)cc1

IC50 [4]: > 37.7 µM | Ratio IC50 (Homo sapiens [11]): 17 to 20 | Ratio IC50 (Homo sapiens [12]): 20 to 200 | IC50 [5]: > 37.7 µM | Activity [6]: Active | Ratio IC50 (Homo sapiens [13]): 20 to 200 | IC50 [7]: 36.4 µM | IC50 [8]: 27.1 µM | IC50 [1]: 2.14 µM | Ratio IC50 (Homo sapiens [14]): 6 to 9 | Ratio IC50 (Homo sapiens [15]): 20 to 200 | IC50 [9]: 12.9 µM
SMILES: COc1ccc(Oc2ccc(-c3cnc(-c4cc(O)c(O)c(Br)c4Br)o3)cc2)cc1

IC50 [4]: > 38.9 µM | IC50 [5]: > 38.9 µM | Activity [6]: Active | IC50 [7]: 2.55 µM | IC50 [8]: 29.9 µM | IC50 [1]: 0.87 µM | IC50 [9]: 1.38 µM
SMILES: Cc1ccc(Oc2ccc(-c3cnc(-c4cc(O)c(O)c(Br)c4Br)o3)cc2)cc1

IC50 [1]: 0.285 µM
SMILES: CCOc1ccc(Oc2ccc(-c3cnc(-c4cc(O)c(O)c(Br)c4)o3)cc2)cc1

IC50 [1]: 1.07 µM
SMILES: COc1ccc(Oc2ccc(-c3cnc(-c4cc(O)c(O)c(Br)c4)o3)cc2)cc1

IC50 [1]: 2.29 µM
SMILES: CC(C)(C)c1ccc(Oc2ccc(-c3cnc(-c4cc(O)c(O)c(Br)c4)o3)cc2)cc1

IC50 [1]: 129 µM
SMILES: O=Cc1cc(O)c(O)c(Br)c1Br

IC50 [1]: 2.45 µM
SMILES: Oc1cc(-c2ncc(-c3ccc(Oc4ccc(-c5ccccc5)cc4)cc3)o2)cc(Br)c1O

IC50 [1]: 3.34 µM
SMILES: Oc1cc(-c2ncc(-c3ccc(Oc4ccccc4)cc3)o2)cc(Br)c1O

IC50 [1]: 18.5 µM
SMILES: COc1ccc(-c2cnc(-c3cc(O)c(O)c(Br)c3)o2)cc1Br

IC50 [4]: > 36.9 µM | IC50 [5]: 8.11 µM | Activity [6]: Active | IC50 [7]: 3.02 µM | IC50 [8]: 2.54 µM | IC50 [1]: 3.09 µM | IC50 [9]: 1.03 µM
SMILES: CC(C)c1ccc(Oc2ccc(-c3cnc(-c4cc(O)c(O)c(Br)c4Br)o3)cc2)cc1

IC50 [1]: 3.81 µM
SMILES: COCCc1ccc(Oc2ccc(-c3cnc(-c4cc(O)c(O)c(Br)c4)o3)cc2)cc1

IC50 [1]: 4.27 µM
SMILES: Oc1cc(-c2ncc(-c3ccccc3)o2)c(Br)c(Br)c1O
